The record followed here is the array DNA melting data of Ke et al. (doi:10.1101/2024.01.08.574731).

Series [1] is described as follows: folding enthalpy; higher = less favourable; fluorescence melt of hairpins on a sequencing array, two-state fit. To be noted: sodium 0.088 M. In a few lines:
(§1)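 Bootstrapped two-state fits yielded melting temperature and folding enthalpy for library hairpins. Cy3 fluorescence, with annealed Cy3 and quencher oligos, was imaged on a sequenced MiSeq flow cell in 50 mM Na-HEPES pH 8.0, 25 mM NaCl in 2.5 °C steps up to 60 °C, and normalised to pre-quench Cy3 and to control constructs. Four replicates were combined by inverse variance, and fitted temperatures were raised by 9.35 °C to match UV melts.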

A short description of series [2]: melting temperature; fluorescence melt of hairpins on a sequencing array, two-state fit, raised by 9.35 °C to match UV melts. To be noted: sodium 0.088 M. The method in brief:
as §1

Turning to GCCGACGAAAGTCGCGGC ((((((....)))..))), the folding enthalpy in series [1] was -14.3 kcal/mol. In series [2], the Tm was found to be 59.2 °C.
Taken in the same sequence, the figures for GCCGACGAAAGTCTGGGC ((((((....)))..))) were -27.6 kcal/mol and 54.6 °C.
GCCGACGGAAACGCCGAC (.((.((....)).)).): the folding enthalpy in series [1] was -16.7 kcal/mol. Also, in series [2], the Tm was 36.4 °C.
In the case of GCCGACGGAAACGCCGGC ((((.((....)).)))), the folding enthalpy in series [1] is -38.7 kcal/mol. For the same sequence, the Tm in series [2] came out at 63 °C.
Taken in the same sequence, the figures for GCCGACGGAAACGTCGAC (.(((((....))))).) were -14.9 kcal/mol and 55.4 °C.
With GCCGAGCGAAAGCACCGC ((.(.((....)).).)), the folding enthalpy in series [1] was -14.1 kcal/mol. Besides, the Tm in series [2] was 38.5 °C.
Taken in the same sequence, the figures for GCCGAGCGAAAGCACTGC ((.(.((....)).).)) were -18.8 kcal/mol and 36.4 °C.
As for GCCGAGCGAAAGCGCCGC ((.(.((....)).).)), in series [1], the folding enthalpy was -12 kcal/mol. Further, in series [2], the Tm stood at 41.9 °C.
As to GCCGAGCGAAAGCTATGC ((..(((....)))..)), in series [1], the folding enthalpy is -12.5 kcal/mol. Further, in series [2], the Tm is 38.8 °C.
Turning to GCCGAGGGAAACCTCGAC (.(((((....))))).), the folding enthalpy in series [1] was -14.1 kcal/mol. The Tm in series [2] is 49.5 °C.
Taken in the same sequence, the figures for GCCGATACGAAAGTAGGC (((..(((....)))))) were -33 kcal/mol and 49.3 °C.
GCCGATCGAAAGATAGGC (((.(((....))).))): the folding enthalpy in series [1] is -41 kcal/mol. Further, the Tm in series [2] was 61 °C.
GCCGATCGAAAGATGGC (((.(((....)))))): in series [1], the folding enthalpy is -26.7 kcal/mol. In addition, in series [2], the Tm came to 54.5 °C.
On to GCCGATCGAAAGATGGGC (((.(((....))).))), for which, in series [1], the folding enthalpy was -40.4 kcal/mol. Moreover, in series [2], the Tm is 55.9 °C.
For GCCGATCGAAAGATTGGC (((.(((....))).))) the same measures were -45.5 kcal/mol and 61.1 °C.
For the sequence GCCGATTCGAAAGAAGGC (((..(((....)))))), the folding enthalpy in series [1] was -28.9 kcal/mol. Moreover, in series [2], the Tm is 43.2 °C.
Regarding GCCGCCGAAAGGCACGGC ((((((....)))..))), the folding enthalpy in series [1] was -16.7 kcal/mol. In addition, the Tm in series [2] was 62.6 °C.
Regarding GCCGCCGAAAGGCTCGGC ((((((....)))..))), in series [1], the folding enthalpy was -17.6 kcal/mol. Besides, the Tm in series [2] was 56.7 °C.
As to GCCGCCGGAAACGACGGC ((((.((....)).)))), the folding enthalpy in series [1] was -33.7 kcal/mol. The Tm in series [2] was found to be 67 °C.
With GCCGCCGGAAACGGCAGC ((.((((....)))).)), the folding enthalpy in series [1] was -15.9 kcal/mol. For the same sequence, the Tm in series [2] was found to be 59.1 °C.
With GCCGCCGGAAACGGCGAC (.(((((....))))).), the folding enthalpy in series [1] is -10.6 kcal/mol. Besides, the Tm in series [2] was 60.9 °C.
Turning to GCCGCCTCGAAAGAGGGC (((..(((....)))))), the folding enthalpy in series [1] was -8.74 kcal/mol. The Tm in series [2] stood at 51.1 °C.
For GCCGCGACGAAAGTCGGC (((..(((....)))))), the folding enthalpy in series [1] was -9.47 kcal/mol. Further, in series [2], the Tm came out at 62.4 °C.
For GCCGCGCCGAAAGGCGGC (((..(((....)))))), the folding enthalpy in series [1] was -9.11 kcal/mol. For the same sequence, the Tm in series [2] is 67.6 °C.
Turning to GCCGCGCGAAAGCCCAGC ((.(.((....)).).)), the folding enthalpy in series [1] is -12.7 kcal/mol. The Tm in series [2] stood at 29.9 °C.
With GCCGCGCGAAAGCCTGGC (((..((....))..))), the folding enthalpy in series [1] was -17.5 kcal/mol. Also, in series [2], the Tm came to 53.8 °C.
For the sequence GCCGCGCGAAAGCGCTGC ((.((((....)))).)), in series [1], the folding enthalpy is -16.6 kcal/mol. For the same sequence, the Tm in series [2] came out at 61.5 °C.
With GCCGCGCGAAAGCTAGGC (((..((....))..))), the folding enthalpy in series [1] is -28.2 kcal/mol. For the same sequence, the Tm in series [2] is 62.5 °C.
In the case of GCCGCGGGAAACCGCAGC ((.((((....)))).)), the folding enthalpy in series [1] is -16.9 kcal/mol. In addition, the Tm in series [2] turned out to be 59.3 °C.
For the sequence GCCGCGTCGAAAGACGGC (((..(((....)))))), the folding enthalpy in series [1] is -9.58 kcal/mol. Further, the Tm in series [2] turned out to be 56.9 °C.
Regarding GCCGCTACGAAAGTAGGC (((..(((....)))))), the folding enthalpy in series [1] is -18 kcal/mol. The Tm in series [2] is 51 °C.
For GCCGCTGGAAACGGTGGC (((.(.(....).).))), in series [1], the folding enthalpy is -44.9 kcal/mol. In addition, the Tm in series [2] was determined as 51.7 °C.
For GCCGGAACGAAAGTTGGC (((..(((....)))))), the folding enthalpy in series [1] is -24.3 kcal/mol. Further, in series [2], the Tm amounted to 47.4 °C.
For GCCGGAGCGAAAGCTGGC (((..(((....)))))), the folding enthalpy in series [1] is -21.6 kcal/mol. The Tm in series [2] was 55.4 °C.
As for GCCGGAGGAAACTCCAGC ((.((((....)))).)), the folding enthalpy in series [1] was -23.8 kcal/mol. Besides, the Tm in series [2] worked out at 40.9 °C.
In the case of GCCGGAGGAAACTTCGGC ((((.((....)).)))), in series [1], the folding enthalpy is -38.6 kcal/mol. The Tm in series [2] was determined as 56.3 °C.
For GCCGGCGAAAGCCACGGC ((((((....)))..))), the folding enthalpy in series [1] was -21.5 kcal/mol. Moreover, in series [2], the Tm stood at 63.4 °C.
